# Assay results as given in ChEMBL document CHEMBL1132941, “Structure-activity study on the in vitro antiprotozoal activity of glutathione derivatives” (2000).
# Calls of active or inactive are those of the source. The calls are words filed in the database; no cut-off is given here.
# Assays:
# K562 = assay: Tested for cytotoxicity in human K562 cells; type: functional; conditions: read-out: ID50 (the source's name)
# How it was run: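 K562 human CML cells in RPMI + 10% fetal calf serum at 37 °C, 5% CO₂, humidified. Exposed to compound for 5 days. Viability read by the semi-automated NCI MTT-type (Mosmann) tetrazolium assay, run by an external institute.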
# Leishmania donovani [1] = assay: Evaluated for antiparasitic activity against Leishmania donovani; NA is Not active.; type: functional, organism-based
# How it was run: (§1)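 L. donovani (strain MHOM/ET/67/L82) amastigotes from hamster passage, used to infect starch-elicited peritoneal macrophages from female CD1 mice (4 × 10⁴/well, RPMI-1640 + 10% HIFCS) at 10:1 after 24 h adherence. Drug given as a 3-fold dilution series, top concentration ~30 µM, quadruplicate, 5 days. Read-out is % macrophages cleared of amastigotes versus untreated control. Sodium stibogluconate serves as control.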
# Trypanosoma brucei [2] = assay: Evaluated for antiparasitic activity against brucei trypomastigotes; type: functional; conditions: read-out: ED50 (the source's name)
# How it was run: (§2)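 T. brucei S427 bloodstream trypomastigotes in HMI-18 + 20% HIFCS, seeded at 2 × 10⁵/mL mixed with equal volume of compound. Compound given as a 3-fold dilution series from 30 µM top, triplicate, 3 days at 37 °C, 5% CO₂. Growth measured by tetrazolium colorimetric assay on day 3 and expressed as % inhibition versus untreated control. Pentamidine serves as positive control.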
# Trypanosoma cruzi [3] = assay: Evaluated for antiparasitic activity against Trypanosoma cruzi amastigotes; NA is Not active.; type: functional, organism-based
# How it was run: (§3)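 T. cruzi (strain MHOM/BR/OO/Y) trypomastigotes, MDCK-derived, used to infect starch-elicited peritoneal macrophages from female CD1 mice (4 × 10⁴/well, RPMI-1640 + 10% HIFCS) at 5:1 after 24 h. Drug given as a 3-fold dilution series up to ~30 µM, quadruplicate, 3 days. Activity is scored as % macrophages cleared of amastigotes relative to untreated control. Nifurtimox serves as control.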
# Trypanosoma brucei [4] = assay: Evaluated for antiparasitic activity against brucei trypomastigotes; NA is Not active.; type: functional, organism-based; how it was run: as §2
# Trypanosoma cruzi [5] = assay: Compound is evaluated for antiparasitic activity against Trypanosoma cruzi amastigotes; type: functional; how it was run: as §3
# Leishmania donovani [6] = assay: Evaluated for antiparasitic activity against Leishmania donovani; type: functional; how it was run: as §1
# Trypanosoma cruzi [7] = assay: Compound is evaluated for antiparasitic activity against Trypanosoma cruzi; type: functional; how it was run: as §3
# Trypanosoma brucei [8] = assay: Compound is evaluated for antiparasitic brucei trypomastigotes percent inhibition is given in parentheses; type: functional; conditions: read-out: ED50 (the source's name); how it was run: as §2
# Trypanosoma cruzi [9] = assay: Compound is evaluated for antiparasitic activity against Trypanosoma cruzi amastigotes.; type: functional; how it was run: as §3
# Leishmania donovani [10] = assay: Compound is evaluated for antiparasitic activity against Leishmania donovani; type: functional; how it was run: as §1
SMILES,IC50 (K562),NA (Leishmania donovani [1]),EC50 (Trypanosoma brucei [2]),NA (Trypanosoma cruzi [3]),further results
NC(=O)CNC(=O)C(CSCc1ccc(Br)cc1)NC(=O)CCC(N)C(=O)O (stereo not given),> 50 µM,inactive,< 30 µM,inactive,
COC(=O)CNC(=O)C(CSCc1ccc(Br)cc1)NC(=O)CCC(NC(=O)OCc1ccccc1)C(=O)O (stereo not given),> 50 µM,inactive,,inactive,NA (Trypanosoma brucei [4]): inactive
O=CNC(CCC(=O)NC(CSCc1ccc(Br)cc1)C(=O)NCC(=O)O)C(=O)O (stereo not given),> 50 µM,inactive,,,NA (Trypanosoma brucei [4]): inactive; Inhibition (Trypanosoma cruzi [5]): 11%
CCCCCCOC(=O)CNC(=O)C(CSc1ccc([N+](=O)[O-])cc1[N+](=O)[O-])NC(=O)CCC(NC(=O)OCc1ccccc1)C(=O)OCCCCCC (stereo not given),> 50 µM,,5.8 µM,,ED50 (Leishmania donovani [6]): > 50 µM; ED50 (Trypanosoma cruzi [7]): < 50 µM
COC(=O)CNC(=O)C(CSC(=O)OCc1ccccc1)NC(=O)CCC(NC(C)=O)C(=O)OC (stereo not given),> 50 µM,,3.2 µM,,
COC(=O)CNC(=O)C(CSCc1ccc(Br)cc1)NC(=O)CCC(NC(=O)OCc1ccccc1)C(=O)OC (stereo not given),16.7 µM,,,,EC50 (Trypanosoma brucei [8]): > 30 µM
O=C(CCC(NC(=O)OCc1ccccc1)C(=O)OC1CCCCC1)NC(CSc1ccc([N+](=O)[O-])cc1[N+](=O)[O-])C(=O)NCC(=O)OC1CCCCC1 (stereo not given),15.9 µM,,0.19 µM,,ED50 (Trypanosoma cruzi [7]): 3 µM
NC(=O)CNC(=O)C(CSCc1ccc(Br)cc1)NC(=O)CCC(NC(=O)OCc1ccccc1)C(N)=O (stereo not given),> 50 µM,inactive,> 30 µM,inactive,
COC(=O)CNC(=O)C(CSC(=O)OCc1ccccc1)NC(=O)CCC(NC(=O)OCc1ccccc1)C(=O)OC (stereo not given),1.26 µM,,17 µM,,
COC(=O)CNC(=O)C(CSCc1ccc(Br)cc1)NC(=O)CCC(NC=O)C(=O)OC (stereo not given),> 50 µM,inactive,,,NA (Trypanosoma brucei [4]): inactive; Inhibition (Trypanosoma cruzi [9]): 12%
CCCCCCCCOC(=O)CNC(=O)C(CSc1ccc([N+](=O)[O-])cc1[N+](=O)[O-])NC(=O)CCC(NC(=O)OCc1ccccc1)C(=O)OCCCCCCCC (stereo not given),24.7 µM,,,,ED50 (Leishmania donovani [6]): > 50 µM
COC(=O)CNC(=O)C(CSc1ccc([N+](=O)[O-])cc1[N+](=O)[O-])NC(=O)CCC(NC(=O)OCc1ccccc1)C(=O)OC (stereo not given),23.4 µM,,16.2 µM,,ED50 (Leishmania donovani [6]): > 30 µM
CCCOC(=O)CNC(=O)C(CSc1ccc([N+](=O)[O-])cc1[N+](=O)[O-])NC(=O)CCC(NC(=O)OCc1ccccc1)C(=O)OCCC (stereo not given),17.6 µM,,6 µM,,ED50 (Leishmania donovani [6]): > 30 µM
O=C(O)CNC(=O)C(CSCc1ccc(Br)cc1)NC(=O)CCC(NC(=O)OCc1ccccc1)C(=O)O (stereo not given),> 50 µM,inactive,> 30 µM,inactive,
CCCCOC(=O)CNC(=O)C(CSCc1ccc(Br)cc1)NC(=O)CCC(NC(=O)OCc1ccccc1)C(=O)OCCCC (stereo not given),16.7 µM,,1.9 µM,,Inhibition (Leishmania donovani [10]): 68%
CC(=O)NC(CCC(=O)NC(CSCc1ccc(Br)cc1)C(=O)NCC(=O)O)C(=O)O (stereo not given),> 50 µM,inactive,> 30 µM,inactive,
NC(=O)CNC(=O)C(CSCc1ccc(Br)cc1)NC(=O)CCC(N)C(N)=O (stereo not given),> 50 µM,,,inactive,NA (Trypanosoma brucei [4]): inactive; Inhibition (Leishmania donovani [10]): 4%
CCCCOC(=O)CNC(=O)C(CSc1ccc([N+](=O)[O-])cc1[N+](=O)[O-])NC(=O)CCC(NC(=O)OCc1ccccc1)C(=O)OCCCC (stereo not given),21.8 µM,,1.07 µM,,ED50 (Leishmania donovani [6]): > 30 µM
NC(=O)CNC(=O)C(CSCc1ccc(Br)cc1)NC(=O)CCC(NC(=O)OCc1ccccc1)C(=O)O (stereo not given),> 50 µM,inactive,,inactive,NA (Trypanosoma brucei [4]): inactive
N[C@@H](CCC(=O)N[C@@H](CSCc1ccc(Br)cc1)C(=O)NCC(=O)O)C(=O)O,> 50 µM,inactive,> 30 µM,inactive,
COC(=O)CNC(=O)C(CSCc1ccc(Br)cc1)NC(=O)CCC(N)C(=O)OC (stereo not given),> 50 µM,,,inactive,NA (Trypanosoma brucei [4]): inactive; Inhibition (Leishmania donovani [10]): 8.7%
COC(=O)CNC(=O)C(CSCc1ccc(Br)cc1)NC(=O)CCC(N)C(=O)O (stereo not given),> 50 µM,inactive,> 30 µM,inactive,
